The values below come from PMC8809394 (Chemical Science, 2022).

The target in series [1] is T1, POPNeut (prolyl oligopeptidase variant) (Pyrococcus furiosus, UniProt Q51714, G99A/K255A/R198A/R338A/R55A/W142A/Y326A).
T1 sequence (Q51714 1-616 R55A/G99A/W142A/R198A/K255A/Y326A/R338A): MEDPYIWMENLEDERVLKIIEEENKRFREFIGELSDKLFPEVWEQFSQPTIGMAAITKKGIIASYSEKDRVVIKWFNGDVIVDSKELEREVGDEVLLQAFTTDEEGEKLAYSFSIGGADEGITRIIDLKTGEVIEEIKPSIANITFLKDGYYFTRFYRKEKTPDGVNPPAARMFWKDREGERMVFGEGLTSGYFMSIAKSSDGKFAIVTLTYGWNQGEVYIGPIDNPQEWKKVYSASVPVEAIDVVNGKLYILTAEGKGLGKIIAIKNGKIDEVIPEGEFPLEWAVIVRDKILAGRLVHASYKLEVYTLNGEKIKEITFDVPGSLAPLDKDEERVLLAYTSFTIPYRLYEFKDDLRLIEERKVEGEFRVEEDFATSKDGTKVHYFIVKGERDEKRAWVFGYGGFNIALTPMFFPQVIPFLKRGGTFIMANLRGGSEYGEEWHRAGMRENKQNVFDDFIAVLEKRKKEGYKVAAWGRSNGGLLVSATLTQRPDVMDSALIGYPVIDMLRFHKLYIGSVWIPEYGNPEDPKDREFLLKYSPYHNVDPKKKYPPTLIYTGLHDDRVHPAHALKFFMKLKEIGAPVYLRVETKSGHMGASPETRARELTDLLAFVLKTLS
Put plainly: Luminescence lifetime titration, cofactor binding to POPNeut. A digest of the protocol:
(§1)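 Non-covalent binding is measured by luminescence lifetime titration of the Ru(Bpy)3 2+-type cofactor against Pyrococcus furiosus prolyl oligopeptidase scaffold variants. Kd comes from the titration. Δ lifetime is the lifetime difference between free and bound cofactor. Each plotted point is a single measurement. Error bars are standard deviations from single-exponential tail fitting of the decay data.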

Another series has as its target BSA (Bos taurus, UniProt P02769). Put plainly: Luminescence lifetime titration with BSA. The class given is binding. The conditions noted are these: 3a 5 μM, BSA in MQ H2O.
Series [2] deals with T2, POPWT (prolyl oligopeptidase) (Pyrococcus furiosus, UniProt Q51714).
T2 sequence (Q51714 1-616): T1 sequence (Q51714 1-616 R55A/G99A/W142A/R198A/K255A/Y326A/R338A) with A55R, A99G, A142W, A198R, A255K, A326Y, A338R
Briefly: Luminescence lifetime titration, cofactor binding to POPWT. The settings on record: for Kd: POPWT 0-300 μM, cofactor 5 μM, MQ H2O (+/- 0.5% ACN); for Δ lifetime (free vs. bound cofactor): non-covalent binding to POPWT. The method, boiled down: as §1

The conditions of series [3]: deoxygenated acetonitrile ref 5,8; cited from earlier work.
For series [4], the target named is T3, POPNeg (prolyl oligopeptidase variant) (Pyrococcus furiosus, UniProt Q51714, G99D/K255A/R198A/R338A/R55A/W142D/Y326D).
T3 sequence (Q51714 1-616 R55A/G99D/W142D/R198A/K255A/Y326D/R338A): T1 sequence (Q51714 1-616 R55A/G99A/W142A/R198A/K255A/Y326A/R338A) with A99D, A142D, A326D
Briefly: Luminescence lifetime titration, cofactor binding to POPNeg. The conditions noted are these: non-covalent binding to POPNeg. The method, boiled down: as §1

A short description of another series: Luminescence lifetime. It counts as physicochemical. The conditions noted are these: MQ H2O; λexc 450 nm, λem 620 nm; covalent ArMs 50 μM.

The structures appear in SMILES notation. Residue numbers refer to the chain shown, from its start. Several values for one entry are separate records, joined by “and”; a condition that tells them apart may be missing. Equal entries are not always repeated.

Sequence of BSA (P02769 25-607): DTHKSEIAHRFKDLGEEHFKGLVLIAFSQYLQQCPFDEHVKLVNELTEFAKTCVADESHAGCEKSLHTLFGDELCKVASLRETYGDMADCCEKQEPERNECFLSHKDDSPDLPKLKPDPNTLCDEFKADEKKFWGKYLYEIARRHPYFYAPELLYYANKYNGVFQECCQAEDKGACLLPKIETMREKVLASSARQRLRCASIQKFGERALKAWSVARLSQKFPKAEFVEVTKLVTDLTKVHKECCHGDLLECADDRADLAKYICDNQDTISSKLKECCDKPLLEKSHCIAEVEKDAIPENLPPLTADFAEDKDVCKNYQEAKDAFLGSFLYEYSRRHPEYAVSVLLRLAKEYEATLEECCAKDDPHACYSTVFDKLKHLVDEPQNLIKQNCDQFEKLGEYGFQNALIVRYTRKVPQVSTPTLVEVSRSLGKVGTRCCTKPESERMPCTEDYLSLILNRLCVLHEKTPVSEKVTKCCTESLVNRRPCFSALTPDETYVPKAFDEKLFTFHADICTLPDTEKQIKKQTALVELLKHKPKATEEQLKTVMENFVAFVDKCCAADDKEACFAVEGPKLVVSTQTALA

As a reminder, the Kd is the concentration at which binding is half-saturated. Read a high Kd as weaker binding. As to `[Cl-].[Cl-].[Ru+2].c1ccc(-c2ccccn2)nc1.c1ccc(-c2ccccn2)nc1.c1ccc(-c2ccccn2)nc1` [3a, Ru(Bpy)3^2+], the Kd is 1.7 µM and 1.65 µM in series [1] (POPNeut 0-300 μM, cofactor 5 μM, MQ H2O); 28 µM and 28.3 µM in series [2]. For the same compound, the “Δ lifetime (free vs. bound cofactor)” value in series [1] (non-covalent binding to POPNeut) was 166 ns; in series [2], 96 ns; in series [4] it was 183 ns. Also, the “binding to BSA” value at BSA is “minimal non-specific binding affinity”; at BSA (listed as Ru(Bpy)3^2+) it was “negligible binding”. Also, the luminescence lifetime in series [3] was 930 ns. For the same compound, the “Lifetime (luminescence)” value in “Luminescence lifetime” stood at 573 ns.

As for `[Ru+2].c1ccc(-c2ccccn2)nc1.c1ccc(-c2ccccn2)nc1.c1ccc(-c2ccccn2)nc1` [3b], in series [2], the Kd was 30 µM and 30.1 µM; the “Δ lifetime (free vs. bound cofactor)” value stood at 110 ns.

On to `O=C([O-])c1ccnc(-c2cc(C(=O)[O-])ccn2)c1.[Ru+2].c1ccc(-c2ccccn2)nc1.c1ccc(-c2ccccn2)nc1` [3d], for which, in series [2], the Kd is 30 µM and 29.5 µM; the “Δ lifetime (free vs. bound cofactor)” value worked out at 35 ns. Moreover, the “Δ lifetime (free vs. bound cofactor)” value in series [4] worked out at 125 ns.
